Data: ChEMBL document CHEMBL1649165, “Activity profile in vitro of micafungin against Spanish clinical isolates of common and emerging species of yeasts and molds” (2009)
Values after ≈ are worked out from the molar mass of the structure shown.

Experiments:
Assay type in all cases: functional
Aspergillus ochraceus = experiment: Antimicrobial activity against Aspergillus ochraceus by broth microdilution method
In short: (§1)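 Clinical mould isolates, tested by broth microdilution using the AFST-EUCAST reference method for filamentous fungi. For echinocandins, the endpoint was the minimum effective concentration: the lowest drug concentration giving aberrant hyphal growth, read with an inverted microscope.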

[1] = tested on: Cladophialophora bantiana; experiment: Antimicrobial activity against Cladophialophora bantiana by broth microdilution method; in short: as §1
Rhizopus arrhizus = experiment: Antimicrobial activity against Rhizopus oryzae by broth microdilution method
In short: (§2)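 Filamentous fungus clinical isolates tested by the AFST-EUCAST reference broth microdilution method for moulds. For echinocandins, the endpoint was the minimum effective concentration: the lowest drug concentration giving aberrant hyphal growth, read with an inverted microscope.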

Trichosporon ovoides = experiment: Antimicrobial activity against Trichosporon ovoides by broth microdilution method
In short: (§3)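 Nonfermentative yeast clinical isolates (Rhodotorula, Trichosporon) tested by broth microdilution. The EUCAST yeast recommendations were followed strictly, with one minor modification to improve growth. MIC was read as the endpoint.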

Aspergillus terreus = experiment: Antimicrobial activity against Aspergillus terreus by broth microdilution method; in short: as §1
Trichosporon = experiment: Antimicrobial activity against Trichosporon spp. by broth microdilution method; in short: as §3
Mucor = experiment: Antimicrobial activity against Mucor spp.by broth microdilution method; in short: as §2
Paecilomyces variotii = experiment: Antimicrobial activity against Paecilomyces variotii by broth microdilution method; in short: as §2
Trichosporon inkin = experiment: Antimicrobial activity against Trichosporon inkin by broth microdilution method; in short: as §3
Aspergillus versicolor = experiment: Antimicrobial activity against Aspergillus versicolor by broth microdilution method; in short: as §1
Alternaria alternata = experiment: Antimicrobial activity against Alternaria alternata by broth microdilution method; in short: as §1
Candida albicans = experiment: Antimicrobial activity against Candida albicans by broth microdilution method
In short: (§4)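 Clinical isolates from human patients, tested by broth microdilution using the AFST-EUCAST reference procedure for fermentative yeasts. The MIC was read per that reference method.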

Trichosporon asahii = experiment: Antimicrobial activity against Trichosporon asahii by broth microdilution method; in short: as §3
Rhodotorula glutinis = experiment: Antimicrobial activity against Rhodotorula glutinis by broth microdilution method; in short: as §3
Aspergillus flavus = experiment: Antimicrobial activity against Aspergillus flavus by broth microdilution method; in short: as §1
[Candida] inconspicua = Antimicrobial activity against Candida inconspicua by broth microdilution method; conditions: Pichia inconspicua; in short: as §4
Wickerhamomyces anomalus = experiment: Antimicrobial activity against Candida pelliculosa by broth microdilution method; conditions: Hansenula anomala; in short: as §4
Fusarium solani = experiment: Antimicrobial activity against Fusarium solani by broth microdilution method; in short: as §2
Trichosporon jirovecii = experiment: Antimicrobial activity against Trichosporon jirovecii by broth microdilution method; conditions: Cutaneotrichosporon jirovecii; in short: as §3
Candida orthopsilosis = experiment: Antimicrobial activity against Candida orthopsilosis by broth microdilution method; conditions: Lodderomyces orthopsilosis; in short: as §4
Nakaseomyces glabratus = experiment: Antimicrobial activity against Candida glabrata by broth microdilution method; in short: as §4
Diutina rugosa = experiment: Antimicrobial activity against Candida rugosa by broth microdilution method; in short: as §4
Rhodotorula mucilaginosa = experiment: Antimicrobial activity against Rhodotorula mucilaginosa by broth microdilution method; in short: as §3
Aspergillus glaucus = experiment: Antimicrobial activity against Aspergillus glaucus by broth microdilution method; in short: as §1
Pichia norvegensis = experiment: Antimicrobial activity against Candida norvegensis by broth microdilution method; in short: as §4
Lomentospora prolificans = experiment: Antimicrobial activity against Scedosporium prolificans by broth microdilution method; in short: as §2
Coprinellus domesticus = experiment: Antimicrobial activity against Hormographiella verticillata by broth microdilution method; in short: as §2
Scedosporium apiospermum = experiment: Antimicrobial activity against Scedosporium apiospermum by broth microdilution method; in short: as §2
Aspergillus fumigatus = experiment: Antimicrobial activity against Aspergillus fumigatus by broth microdilution method; in short: as §1
Clavispora lusitaniae = experiment: Antimicrobial activity against Candida lusitaniae by broth microdilution method; in short: as §4
Candida metapsilosis = experiment: Antimicrobial activity against Candida metapsilosis by broth microdilution method; conditions: Lodderomyces metapsilosis; in short: as §4
Geotrichum candidum = experiment: Antimicrobial activity against Galactomyces geotrichum by broth microdilution method
[2] = tested on: Scopulariopsis brevicaulis; experiment: Antimicrobial activity against Scopulariopsis brevicaulis by broth microdilution method; in short: as §2
Phialemonium curvatum = experiment: Antimicrobial activity against Phialemonium curvatum by broth microdilution method; conditions: Thyridium curvatum; in short: as §2
Aspergillus nidulans = experiment: Antimicrobial activity against Aspergillus nidulans by broth microdilution method; in short: as §1
Magnusiomyces capitatus = experiment: Antimicrobial activity against Dipodascus capitatus by broth microdilution method
Lecythophora hoffmannii = experiment: Antimicrobial activity against Lecythophora hoffmannii by broth microdilution method; conditions: Coniochaeta hoffmannii; in short: as §2
Fusarium equiseti = experiment: Antimicrobial activity against Fusarium equiseti by broth microdilution method; in short: as §1
Pichia kudriavzevii = experiment: Antimicrobial activity against Candida krusei by broth microdilution method; in short: as §4
[3] = tested on: Cunninghamella bertholletiae; experiment: Antimicrobial activity against Cunninghamella bertholletiae by broth microdilution method; in short: as §1
Ustilago = experiment: Antimicrobial activity against Ustilago spp by broth microdilution method

## C[C@@H]1[C@H](O)[C@@H](C)/C=C/C=C/C=C/C=C/C=C/C=C/C=C/[C@H](O[C@@H]2O[C@H](C)[C@@H](O)[C@H](N)[C@@H]2O)C[C@@H]2O[C@](O)(C[C@@H](O)C[C@@H](O)[C@H](O)CC[C@@H](O)C[C@@H](O)CC(=O)O[C@H]1C)C[C@H](O)[C@H]2C(=O)O [AMPHOTERICIN B]
Aspergillus ochraceus
  MIC50: 0.5 µg/mL (≈ 0.541 µM)
  MIC90: > 16 µg/mL
[1]
  MIC50: 0.25 µg/mL (≈ 0.271 µM)
  MIC90: 1 µg/mL (≈ 1.08 µM)
Rhizopus arrhizus
  MIC50: 0.5 µg/mL (≈ 0.541 µM)
  MIC90: 2 µg/mL (≈ 2.16 µM)
Trichosporon ovoides
  MIC50: 0.5 µg/mL (≈ 0.541 µM)
  MIC90: 8 µg/mL (≈ 8.66 µM)
Aspergillus terreus
  MIC50: 1 µg/mL (≈ 1.08 µM)
  MIC90: 4 µg/mL (≈ 4.33 µM)
Trichosporon
  MIC50: 0.5 µg/mL (≈ 0.541 µM)
  MIC90: 8 µg/mL (≈ 8.66 µM)
Mucor
  MIC50: 0.12 µg/mL (≈ 0.13 µM)
  MIC90: 1 µg/mL (≈ 1.08 µM)
Paecilomyces variotii
  MIC50: 0.03 µg/mL (≈ 0.0325 µM)
  MIC90: 0.5 µg/mL (≈ 0.541 µM)
Trichosporon inkin
  MIC50: 0.12 µg/mL (≈ 0.13 µM)
  MIC90: 1 µg/mL (≈ 1.08 µM)
Aspergillus versicolor
  MIC50: 1 µg/mL (≈ 1.08 µM)
  MIC90: 2 µg/mL (≈ 2.16 µM)
Alternaria alternata
  MIC50: 0.5 µg/mL (≈ 0.541 µM)
  MIC90: > 16 µg/mL
Candida albicans
  MIC50: 0.06 µg/mL (≈ 0.0649 µM)
  MIC90: 0.12 µg/mL (≈ 0.13 µM)
Trichosporon asahii
  MIC50: 8 µg/mL (≈ 8.66 µM)
  MIC90: > 16 µg/mL
Rhodotorula glutinis
  MIC50: 0.5 µg/mL (≈ 0.541 µM)
  MIC90: 8 µg/mL (≈ 8.66 µM)
Aspergillus flavus
  MIC50: 1 µg/mL (≈ 1.08 µM)
  MIC90: 2 µg/mL (≈ 2.16 µM)
[Candida] inconspicua
  MIC50: 0.12 µg/mL (≈ 0.13 µM)
  MIC90: 1 µg/mL (≈ 1.08 µM)
Wickerhamomyces anomalus
  MIC50: 0.12 µg/mL (≈ 0.13 µM)
  MIC90: 1 µg/mL (≈ 1.08 µM)
Fusarium solani
  MIC50: 1 µg/mL (≈ 1.08 µM)
  MIC90: 2 µg/mL (≈ 2.16 µM)
Trichosporon jirovecii
  MIC50: 0.5 µg/mL (≈ 0.541 µM)
  MIC90: 8 µg/mL (≈ 8.66 µM)
Candida orthopsilosis
  MIC50: 0.12 µg/mL (≈ 0.13 µM)
  MIC90: 1 µg/mL (≈ 1.08 µM)
Nakaseomyces glabratus
  MIC50: 0.12 µg/mL (≈ 0.13 µM)
  MIC90: 0.25 µg/mL (≈ 0.271 µM)
Diutina rugosa
  MIC50: 0.12 µg/mL (≈ 0.13 µM)
  MIC90: 1 µg/mL (≈ 1.08 µM)
Rhodotorula mucilaginosa
  MIC50: 0.12 µg/mL (≈ 0.13 µM)
  MIC90: 0.5 µg/mL (≈ 0.541 µM)
Aspergillus glaucus
  MIC50: 0.5 µg/mL (≈ 0.541 µM)
  MIC90: > 16 µg/mL
Pichia norvegensis
  MIC50: 0.12 µg/mL (≈ 0.13 µM)
  MIC90: 1 µg/mL (≈ 1.08 µM)
Lomentospora prolificans
  MIC50: > 16 µg/mL
  MIC90: > 16 µg/mL
Coprinellus domesticus
  MIC50: 0.5 µg/mL (≈ 0.541 µM)
  MIC90: > 16 µg/mL
Scedosporium apiospermum
  MIC50: 4 µg/mL (≈ 4.33 µM)
  MIC90: > 16 µg/mL
Aspergillus fumigatus
  MIC50: 0.25 µg/mL (≈ 0.271 µM)
  MIC90: 0.5 µg/mL (≈ 0.541 µM)
Clavispora lusitaniae
  MIC50: 0.06 µg/mL (≈ 0.0649 µM)
  MIC90: 0.12 µg/mL (≈ 0.13 µM)
Candida metapsilosis
  MIC50: 0.12 µg/mL (≈ 0.13 µM)
  MIC90: 1 µg/mL (≈ 1.08 µM)
Geotrichum candidum
  MIC50: 0.25 µg/mL (≈ 0.271 µM)
  MIC90: 0.5 µg/mL (≈ 0.541 µM)
[2]
  MIC50: 0.5 µg/mL (≈ 0.541 µM)
  MIC90: > 16 µg/mL
Phialemonium curvatum
  MIC50: 0.5 µg/mL (≈ 0.541 µM)
  MIC90: > 16 µg/mL
Aspergillus nidulans
  MIC50: 1 µg/mL (≈ 1.08 µM)
  MIC90: 4 µg/mL (≈ 4.33 µM)
Magnusiomyces capitatus
  MIC50: 0.5 µg/mL (≈ 0.541 µM)
  MIC90: 0.5 µg/mL (≈ 0.541 µM)
Lecythophora hoffmannii
  MIC50: 0.25 µg/mL (≈ 0.271 µM)
  MIC90: 1 µg/mL (≈ 1.08 µM)
Fusarium equiseti
  MIC50: 0.5 µg/mL (≈ 0.541 µM)
  MIC90: > 16 µg/mL
Pichia kudriavzevii
  MIC50: 0.5 µg/mL (≈ 0.541 µM)
  MIC90: 0.5 µg/mL (≈ 0.541 µM)
[3]
  MIC50: 2 µg/mL (≈ 2.16 µM)
  MIC90: > 16 µg/mL
Ustilago
  MIC50: 0.5 µg/mL (≈ 0.541 µM)
  MIC90: 8 µg/mL (≈ 8.66 µM)
